Screening data: PubChem BioAssay, several laboratories
NS3 helicase inh: inhibitors of HCV NS3 helicase, primary screen, biochemical, Cy5 molecular beacon fluorescence. Hepatitis C virus NS3 helicase. NS3 helicase DNA unwinding. inhibition, % at 10.9 µM. 290,000 tested, 0.56% active. AID 1800, 2009;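 active = inhibition above the mean of all tested compounds plus 3 SD, set per campaign, cut at about 35% in these data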;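 also: 0% = DMSO wells and 100% = thioflavine S control wells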
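Test system: hepatitis C virus NS3 helicase domain fragment enzyme. Also added: annealed dual-labelled DNA beacon duplex, ATP-started. Timing: 60 min unwinding reaction at 25 °C after ATP addition. Technique: Cy5 fluorescence. Measure: % inhibition of unwinding.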
EBNA-1 inh: EBNA-1 DNA-binding inhibitors, primary screen, biochemical, fluorescence polarization | 300,000 tested, 0.34% active | inhibition, % at 14.8 µM; in the data active = inhibition above about 28%
MLLE-PAM2 inh: inhibitors of PABP1 MLLE–PAM2 peptide binding, primary screen, biochemical, fluorescence polarization, FITC-PAM2, GST-MLLE. Polyadenylate-binding protein 1 (Homo sapiens), P11940. 360,000 tested, 0.36% active. AID 588489, 2011. inhibition, % at 20 µM; in the data active = inhibition above about 35%, passing the limit was not always enough;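 also: plate controls were DMSO wells with GST-MLLE for no effect and wells lacking GST-MLLE protein for full effect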
ZTA counter: counter-screen for EBNA-1 inhibitors: inhibitors of Epstein-Barr virus ZTA. ZTA-DNA binding, fluorescence polarization. inhibition, % at 11 µM. 320,000 tested, 0.15% active; in the data active = inhibition above about 33%
Target sequence (P03206 whole entry, looked up): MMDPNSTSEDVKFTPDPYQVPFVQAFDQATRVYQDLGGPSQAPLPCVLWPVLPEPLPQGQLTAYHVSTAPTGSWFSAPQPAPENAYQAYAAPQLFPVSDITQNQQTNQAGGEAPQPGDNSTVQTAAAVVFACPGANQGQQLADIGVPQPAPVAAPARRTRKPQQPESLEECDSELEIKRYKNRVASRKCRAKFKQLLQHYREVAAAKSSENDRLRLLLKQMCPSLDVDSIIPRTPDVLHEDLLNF
eIF4H FP inh: human eIF4H binding inhibitors, primary screen, translation initiation inhibitor project, biochemical, uHTS, fluorescence polarization. Eukaryotic translation initiation factor 4H (Homo sapiens), Q15056. eIF4H fluorescence polarization binding assay. inhibition, % at 35 µM. AID 2012, 2009. 290,000 tested, 0.94% active;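 also: calls also rest on retests at 20 µM and on dose response follow-up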
PABP FP inh: PABP poly(A) RNA binding inhibitors, primary screen, biochemical, fluorescence polarization, uHTS. 290,000 tested, 1% active. inhibition, % at 35 µM;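 also: calls also rest on retests at 20 µM and on dose response follow-up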
* marks the source's active call; other numbers are inactive results; ? = inconclusive; · = no result shown; + = active, no number. A selection: hits, their analogues and other compounds. The true share with any hit is near 2.1%. Unless noted, no rule for the calls is given here.

SMILES | NS3 helicase inh | EBNA-1 inh | MLLE-PAM2 inh | ZTA counter | eIF4H FP inh | PABP FP inh
CCOc1ccccc1N(CC(=O)N1CCC(C)CC1)S(=O)(=O)c1ccc(C)cc1 | 32.3 | -1.1 | -7.8 | -2.7 | 49.5 | -3.6
CCSc1sccc1C1C(C#N)=C(N)N(c2cccnc2)C2=C1C(=O)CCC2 (stereo not given) | 0.2 | -0.7 | 45.2* | -11.1 | 13.6 | 17.6
Cc1ccc(OCC(O)CN2CC3(C)CC2CC(C)(C)C3)cc1 (stereo not given) | -8.2 | -4.5 | 4.3 | 2.6 | 13.1* | 52.5*
CCOc1ccc(CN(C)CC(=O)Nc2ccc3c(c2)CCC3)cc1OC | -15.1 | 8.7 | 0.6 | 0.3 | 75.7* | 2.6
O=c1cc(-c2ccc(O)cc2)oc2c1ccc1ccccc12 | · | · | -21.9 | 25.5 | · | ·
O=C(NC(=S)Nc1ccc2c(c1)C(=O)c1ccccc1C2=O)c1ccc(F)cc1 | 10.5 | 5.8 | · | -8.7 | 70.4 | 10.1*
O=[N+]([O-])c1ccc(Oc2ccc(S(=O)(=O)N3CCCCC3)cc2)cc1 | -5.3 | 5.0 | 3.1 | -11.6 | 5.7 | -10.1
CCc1ccc(OS(=O)(=O)c2cn(C)c(=O)n(C)c2=O)cc1 | 8.7 | 3.6 | 40.9* | -6.9 | -5.3 | -3.4
Cc1cccn2c(=O)c(C=O)c(N3CCCCC3)nc12 | -1.2 | 7.4 | 11.8 | 7.2 | 4.6 | 9.9
CC1(OC(=O)CCc2ccccc2)C(=O)C=C2C=C(c3ccc(C#N)cc3)N(C(CO)CO)C=C2C1=O (stereo not given) | · | -2.4 | 24.8 | -11.6 | 45.4 | 26.4
C=CCNC(=S)N1CC2(C)CN(C(=S)NCC=C)CC(C)(C1)C2=O | 0.7 | 9.3 | -82.6 | -5.6 | -12.6 | 1.8
O=C(Nc1nc2cc3c(cc2s1)OCCO3)c1ccncc1 | 9.5 | 5.0 | -16.1 | 2.1 | -10.7 | -0.1
O=C(NCc1cccs1)C1CCC(CNS(=O)(=O)c2ccc(Br)s2)CC1 (stereo not given) | 4.9 | 4.1 | -6.3 | -7.9 | -12.0 | -0.2
O=Cc1ccc(OC(=O)c2cc(Cl)nc3ccccc23)cc1 | -5.4 | -10.8 | 36.5* | -4.8 | -3.8 | 6.4
O=C(C(=O)N1CCCCC1)c1cn(CC(=O)N2CCCCCC2)c2ccccc12 | -8.7 | 9.5 | 9.7 | -1.9 | 11.5 | 12.1
Cc1[nH]n(-c2ccccc2)c(=O)c1Sc1ccc(Cl)cc1 | 20.0 | 17.4 | 24.0 | 6.2 | -6.5 | 0.8
CCC(/C=C1\Sc2ccc(OC)cc2N1CCO)=C\c1sc2ccc(OC)cc2[n+]1CCO | 4.6 | 44.5* | -9.2 | 84.1* | 6.1 | -23.3
CN1CC=C2C(C#N)=C(N)C(C#N)(C#N)C(c3ccsc3)C2C1 (stereo not given) | 1.3 | 6.6 | 122.2 | 10.6 | ? | ?
O=C(CSc1ccccc1C(=O)O)NC1CCCCCC1 | -1.2 | -1.4 | 79.3* | 6.3 | 3.1 | -6.0
COc1ccc2nc(-n3c(O)c(C4=c5ccccc5=NC4=O)[nH]c3=S)sc2c1 | 24.1 | 22.4 | 13.6 | 0.5 | 61.5* | 1.0*
Cc1c(NC(=O)CC(C)C)c(=O)n(-c2ccccc2)n1C | -4.3 | 5.5 | 0.7 | -8.9 | -1.4 | 79.3*
CCOC(=O)NN1C(=O)c2ccccc2NC1c1ccccc1 (stereo not given) | 6.4 | 3.6 | -1.0 | 10.2 | -5.0 | -13.1
CCOc1ncccc1C(=O)OCC(=O)c1cc(OC)ccc1OC | 2.0 | 6.4 | 0.5 | -10.1 | 2.6 | -1.3
CCOC(=O)CSc1nc2c(c(=O)[nH]c(=O)n2C)n1C/C=C(/C)Cl | 7.7 | 1.7 | 37.1* | -6.7 | 1.5 | -7.2
CCCn1c(C)cc(-c2csc(N)n2)c1C | 14.0 | -14.3 | 21.7 | -17.3 | 122.4* | 122.4
SMILES | NS3 helicase inh | EBNA-1 inh | MLLE-PAM2 inh | ZTA counter | eIF4H FP inh | PABP FP inh
O=C(c1ccc(CN2CCc3ccccc3C2)cc1)N1CCN(c2ccccc2)CC1 | -2.7 | -1.3 | 5.0 | -4.9 | 1.0 | 4.0
CCc1cccc(CC)c1NC(=O)COC(=O)c1cccc(-c2ccc(OC(C)=O)cc2)c1 | 1.8 | 6.3 | -1.8 | -10.9 | + | 70.7
CN(CC(=O)Nc1cccc(S(=O)(=O)NC2=NCCC2)c1)Cc1cccc(F)c1 | · | · | -5.3 | -4.4 | · | ·
CCCCCC(=O)N1CC2(CC)CN(C(=O)CCCCC)CC(CC)(C1)C2=O | 3.3 | -6.3 | -8.2 | -13.2 | 98.6* | 91.6*
COC(=O)C1=C(C)N(c2ccc(C)c(C)c2)/C(=C/c2ccco2)C1=O | 13.7 | -2.7 | -22.7 | 8.7 | 18.3* | 54.2
COc1ccccc1OCCNC(=O)C1CC(=O)N(c2ccc3c(c2)OCCO3)C1 (stereo not given) | · | 2.0 | -0.8 | 3.1 | · | ·
CC(=O)Nc1cccc(/C(C)=N/NC(=O)c2ccc(O)cc2)c1 | 12.0 | 1.4 | 0.3 | 2.8 | + | 54.2
O=C(O)c1cccc(S(=O)(=O)Nc2cc(Cl)ccc2Cl)c1 | -5.6 | 8.1 | -1.9 | -1.0 | -5.0 | -4.8
O=C(Nc1ccc2nc(-c3ccco3)c(-c3ccco3)nc2c1)N1CCN(c2ccccn2)CC1 | 16.7 | -0.6 | 48.7* | -3.2 | 106.0* | +
CC/C(=N\Nc1ccc([N+](=O)[O-])cc1)c1ccccc1 | -10.1 | -2.3 | -73.6 | -6.2 | 61.4 | 126.4*
O=S(=O)(CS(=O)(=O)c1ccccc1)c1ccccc1 | · | · | 3.0 | · | · | ·
CC(C)(C)OC(=O)NCCc1nnc(S(=O)(=O)Cc2ccc(Cl)cc2Cl)o1 | -7.5 | 3.5 | 2.6 | -13.5 | -3.9 | -4.2
Cc1cccc(N(CC(N)=O)C2SC(=O)N(c3ccccc3)C2=O)c1 (stereo not given) | 1.1 | -6.9 | 40.9* | 0.7 | 5.1 | -12.3
C=CCOC(=O)C(C#N)c1nc2ccccc2nc1N1CCN(Cc2ccccc2)CC1 (stereo not given) | -8.8 | -12.3 | -0.2 | 4.5 | 57.3* | 73.0*
COc1cccc(C(=O)Nc2ccc(C3CC3(Cl)Cl)cc2)c1 (stereo not given) | -10.7 | -9.7 | -5.1 | -3.0 | + | 67.1
COCCn1c(=NC(=O)C2COc3ccccc3O2)sc2cc(S(N)(=O)=O)ccc21 (stereo not given) | -1.1 | -9.5 | -3.2 | 1.5 | -8.3 | -10.0
CCN(CC)CCNC(=O)c1ccc(NC(=O)c2cc(-c3ccco3)nc3ccccc23)cc1 | -41.2 | -1.1 | -20.8 | -0.6 | 71.9 | 3.3
CCC(CC)C(=O)Nc1ccc(C(=O)Nc2cc(C)on2)cc1 | 4.7 | 8.4 | 11.2 | -1.5 | 0.5 | 4.8
CN(C)C=NC(=O)c1cn(-c2ccc(F)cc2)c(=O)c2ccccc12 | -2.1 | 6.3 | 6.8 | 4.4 | 9.9* | 81.5
